ChEMBL document CHEMBL1156701, “Synthesis, potent anti-staphylococcal activity and QSARs of some novel 2-anilinobenzazoles” (2008)
≈ marks a conversion by molar mass, not a printed value.

Key:
Staphylococcus aureus [1] = test: Antibacterial activity against methicillin-resistant Staphylococcus aureus ATCC 43300 after 18 hrs by macro broth dilution assay; format: functional; conditions: for MIC: Staphylococcus aureus, ATCC 43300, 18 h
Outline: (§1)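 Compounds dissolved in 50% DMSO–water at 400 (stock); fourfold dilution with medium and inoculum gives 100 top concentration in first tube (12.5% DMSO, not scored). Inoculum: 4–5 colonies from overnight Tryptic Soy Agar in saline to 0.5 McFarland, diluted 1:100 in MHB (10⁶ CFU/ml); 1 mL added to 1 mL compound dilution in MHB. 35 °C, 18 h; MIC read. Agar diffusion pre-screen first.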

Staphylococcus aureus [2] = test: Antibacterial activity against Staphylococcus aureus ATCC 25923 after 18 hrs by macro broth dilution assay; format: functional; conditions: for MIC: Staphylococcus aureus, ATCC 25923, 18 h; outline: as §1

Clc1ccc(Nc2nc3cc(Cl)ccc3[nH]2)cc1
log(1/C) (Staphylococcus aureus [1]): 5.25
MIC (Staphylococcus aureus [1]): 1.56 µg/mL (≈ 5.61 µM)
log(1/C) (Staphylococcus aureus [2]): 4.95
MIC (Staphylococcus aureus [2]): 3.12 µg/mL (≈ 11.2 µM)

Clc1ccc(Nc2nc3cc(Br)ccc3[nH]2)cc1Cl
log(1/C) (Staphylococcus aureus [1]): 6.28
MIC (Staphylococcus aureus [1]): 0.19 µg/mL (≈ 0.532 µM)
log(1/C) (Staphylococcus aureus [2]): 6.55
MIC (Staphylococcus aureus [2]): 0.095 µg/mL (≈ 0.266 µM)

Clc1ccc(Nc2nc3ccccc3[nH]2)cc1Cl
log(1/C) (Staphylococcus aureus [1]): 4.65
MIC (Staphylococcus aureus [1]): 6.25 µg/mL (≈ 22.5 µM)
log(1/C) (Staphylococcus aureus [2]): 4.95
MIC (Staphylococcus aureus [2]): 3.12 µg/mL (≈ 11.2 µM)

FC(F)(F)c1cc(Nc2nc3cc(Cl)ccc3[nH]2)ccc1Cl
MIC (Staphylococcus aureus [1]): 0.39 µg/mL (≈ 1.13 µM)
log(1/C) (Staphylococcus aureus [2]): 5.95
MIC (Staphylococcus aureus [2]): 0.39 µg/mL (≈ 1.13 µM)

Clc1ccc(Nc2nc3cc(Cl)c(Cl)cc3[nH]2)cc1
MIC (Staphylococcus aureus [1]): 0.39 µg/mL (≈ 1.25 µM)
log(1/C) (Staphylococcus aureus [2]): 5.9
MIC (Staphylococcus aureus [2]): 0.39 µg/mL (≈ 1.25 µM)

CC1(C)S[C@@H]2[C@H](NC(=O)[C@H](N)c3ccccc3)C(=O)N2[C@H]1C(=O)OCOC(=O)[C@@H]1N2C(=O)C[C@H]2S(=O)(=O)C1(C)C [SULTAMICILLIN]
MIC (Staphylococcus aureus [1]): 25 µg/mL (≈ 42 µM)
MIC (Staphylococcus aureus [2]): 0.78 µg/mL (≈ 1.31 µM)

N#Cc1ccc2[nH]c(Nc3ccc(Cl)c(Cl)c3)nc2c1
MIC (Staphylococcus aureus [1]): 1.56 µg/mL (≈ 5.15 µM)
log(1/C) (Staphylococcus aureus [2]): 5.28
MIC (Staphylococcus aureus [2]): 1.56 µg/mL (≈ 5.15 µM)

Clc1ccc2[nH]c(Nc3ccc(Br)cc3)nc2c1
log(1/C) (Staphylococcus aureus [1]): 5.62
MIC (Staphylococcus aureus [1]): 0.78 µg/mL (≈ 2.42 µM)
log(1/C) (Staphylococcus aureus [2]): 5.31
MIC (Staphylococcus aureus [2]): 1.56 µg/mL (≈ 4.84 µM)

[N-]=[N+]=Nc1ccc(Nc2nc3cc(Cl)ccc3[nH]2)cc1
log(1/C) (Staphylococcus aureus [1]): 4.66
MIC (Staphylococcus aureus [1]): 6.25 µg/mL (≈ 22 µM)
log(1/C) (Staphylococcus aureus [2]): 4.96
MIC (Staphylococcus aureus [2]): 3.12 µg/mL (≈ 11 µM)

Fc1cccc(Nc2nc3cc(Cl)ccc3[nH]2)c1
MIC (Staphylococcus aureus [1]): 6.25 µg/mL (≈ 23.9 µM)
log(1/C) (Staphylococcus aureus [2]): 4.62
MIC (Staphylococcus aureus [2]): 6.25 µg/mL (≈ 23.9 µM)

Fc1ccc2[nH]c(Nc3ccc(Cl)c(Cl)c3)nc2c1
MIC (Staphylococcus aureus [1]): 1.56 µg/mL (≈ 5.27 µM)
log(1/C) (Staphylococcus aureus [2]): 5.28
MIC (Staphylococcus aureus [2]): 1.56 µg/mL (≈ 5.27 µM)

FC(F)(F)c1ccc2[nH]c(Nc3ccc(Cl)c(Cl)c3)nc2c1
MIC (Staphylococcus aureus [1]): 0.19 µg/mL (≈ 0.549 µM)
log(1/C) (Staphylococcus aureus [2]): 6.26
MIC (Staphylococcus aureus [2]): 0.19 µg/mL (≈ 0.549 µM)

CC1(C)S[C@@H]2[C@H](NC(=O)[C@H](N)c3ccccc3)C(=O)N2[C@H]1C(=O)O [AMPICILLIN]
MIC (Staphylococcus aureus [1]): 25 µg/mL (≈ 71.5 µM)
MIC (Staphylococcus aureus [2]): 0.78 µg/mL (≈ 2.23 µM)

FC(F)(F)c1ccc(Cl)c(Nc2nc3cc(Cl)ccc3[nH]2)c1
MIC (Staphylococcus aureus [1]): 0.78 µg/mL (≈ 2.25 µM)
log(1/C) (Staphylococcus aureus [2]): 5.65
MIC (Staphylococcus aureus [2]): 0.78 µg/mL (≈ 2.25 µM)

Clc1ccc(Nc2nc3cc(I)ccc3[nH]2)cc1Cl
MIC (Staphylococcus aureus [1]): 0.78 µg/mL (≈ 1.93 µM)
log(1/C) (Staphylococcus aureus [2]): 5.71
MIC (Staphylococcus aureus [2]): 0.78 µg/mL (≈ 1.93 µM)

Fc1cc(F)cc(Nc2nc3cc(Cl)ccc3[nH]2)c1
MIC (Staphylococcus aureus [1]): 1.56 µg/mL (≈ 5.58 µM)
log(1/C) (Staphylococcus aureus [2]): 5.25
MIC (Staphylococcus aureus [2]): 1.56 µg/mL (≈ 5.58 µM)

Fc1ccc(Nc2nc3cc(Cl)ccc3[nH]2)cc1
log(1/C) (Staphylococcus aureus [1]): 4.32
MIC (Staphylococcus aureus [1]): 12.5 µg/mL (≈ 47.8 µM)
log(1/C) (Staphylococcus aureus [2]): 4.92
MIC (Staphylococcus aureus [2]): 3.12 µg/mL (≈ 11.9 µM)

Clc1ccc2[nH]c(Nc3ccc(Cl)c(Cl)c3)nc2c1
MIC (Staphylococcus aureus [1]): 0.39 µg/mL (≈ 1.25 µM)
log(1/C) (Staphylococcus aureus [2]): 5.9
MIC (Staphylococcus aureus [2]): 0.39 µg/mL (≈ 1.25 µM)

Clc1ccc(Oc2ccccc2Nc2nc3cc(Cl)ccc3[nH]2)cc1
MIC (Staphylococcus aureus [1]): 1.56 µg/mL (≈ 4.21 µM)
log(1/C) (Staphylococcus aureus [2]): 5.38
MIC (Staphylococcus aureus [2]): 1.56 µg/mL (≈ 4.21 µM)

O=[N+]([O-])c1ccc2[nH]c(Nc3ccc(Cl)cc3)nc2c1
MIC (Staphylococcus aureus [1]): 1.56 µg/mL (≈ 5.4 µM)
log(1/C) (Staphylococcus aureus [2]): 5.27
MIC (Staphylococcus aureus [2]): 1.56 µg/mL (≈ 5.4 µM)

COc1ccc(Nc2nc3cc(Cl)ccc3[nH]2)cc1
MIC (Staphylococcus aureus [1]): 50 µg/mL (≈ 183 µM)
log(1/C) (Staphylococcus aureus [2]): 3.74
MIC (Staphylococcus aureus [2]): 50 µg/mL (≈ 183 µM)

Clc1ccc(Nc2nc3cc(Cl)c(Cl)cc3[nH]2)cc1Cl
MIC (Staphylococcus aureus [1]): 0.39 µg/mL (≈ 1.12 µM)
log(1/C) (Staphylococcus aureus [2]): 5.95
MIC (Staphylococcus aureus [2]): 0.39 µg/mL (≈ 1.12 µM)

Fc1ccc(Nc2nc3cc(Cl)ccc3[nH]2)cc1Cl
MIC (Staphylococcus aureus [1]): 1.56 µg/mL (≈ 5.27 µM)
log(1/C) (Staphylococcus aureus [2]): 5.28
MIC (Staphylococcus aureus [2]): 1.56 µg/mL (≈ 5.27 µM)

FC(F)(F)c1ccc(Nc2nc3cc(Cl)ccc3[nH]2)cc1
MIC (Staphylococcus aureus [1]): 0.39 µg/mL (≈ 1.25 µM)
log(1/C) (Staphylococcus aureus [2]): 5.9
MIC (Staphylococcus aureus [2]): 0.39 µg/mL (≈ 1.25 µM)

Clc1cc(Cl)cc(Nc2nc3cc(Cl)ccc3[nH]2)c1
MIC (Staphylococcus aureus [1]): 0.39 µg/mL (≈ 1.25 µM)
log(1/C) (Staphylococcus aureus [2]): 5.9
MIC (Staphylococcus aureus [2]): 0.39 µg/mL (≈ 1.25 µM)

FC(F)(F)Oc1ccc(Nc2nc3cc(Cl)ccc3[nH]2)cc1
MIC (Staphylococcus aureus [1]): 0.78 µg/mL (≈ 2.38 µM)
log(1/C) (Staphylococcus aureus [2]): 5.62
MIC (Staphylococcus aureus [2]): 0.78 µg/mL (≈ 2.38 µM)

Fc1ccc(Nc2nc3cc(Cl)ccc3[nH]2)c(F)c1
log(1/C) (Staphylococcus aureus [1]): 4.65
MIC (Staphylococcus aureus [1]): 6.25 µg/mL (≈ 22.3 µM)
log(1/C) (Staphylococcus aureus [2]): 4.35
MIC (Staphylococcus aureus [2]): 12.5 µg/mL (≈ 44.7 µM)

FC(F)(F)c1cccc(Nc2nc3cc(Cl)ccc3[nH]2)c1
log(1/C) (Staphylococcus aureus [1]): 5.3
MIC (Staphylococcus aureus [1]): 1.56 µg/mL (≈ 5 µM)
log(1/C) (Staphylococcus aureus [2]): 5.9
MIC (Staphylococcus aureus [2]): 0.39 µg/mL (≈ 1.25 µM)

Clc1ccc(Nc2nc3cc(Cl)ccc3[nH]2)c(Cl)c1
MIC (Staphylococcus aureus [1]): 0.39 µg/mL (≈ 1.25 µM)
log(1/C) (Staphylococcus aureus [2]): 5.9
MIC (Staphylococcus aureus [2]): 0.39 µg/mL (≈ 1.25 µM)

Nc1ccc2[nH]c(Nc3ccc(Cl)c(Cl)c3)nc2c1
log(1/C) (Staphylococcus aureus [1]): 3.77
MIC (Staphylococcus aureus [1]): 50 µg/mL (≈ 171 µM)
log(1/C) (Staphylococcus aureus [2]): 4.07
MIC (Staphylococcus aureus [2]): 25 µg/mL (≈ 85.3 µM)

O=[N+]([O-])c1ccc2[nH]c(Nc3ccc(Cl)c(Cl)c3)nc2c1
log(1/C) (Staphylococcus aureus [1]): 5.32
MIC (Staphylococcus aureus [1]): 1.56 µg/mL (≈ 4.83 µM)
log(1/C) (Staphylococcus aureus [2]): 5.62
MIC (Staphylococcus aureus [2]): 0.78 µg/mL (≈ 2.41 µM)

COC(=O)c1ccc2[nH]c(Nc3ccc(Cl)c(Cl)c3)nc2c1
log(1/C) (Staphylococcus aureus [1]): 5.64
MIC (Staphylococcus aureus [1]): 0.78 µg/mL (≈ 2.32 µM)
log(1/C) (Staphylococcus aureus [2]): 5.34
MIC (Staphylococcus aureus [2]): 1.56 µg/mL (≈ 4.64 µM)

Cc1cc2[nH]c(Nc3ccc(Cl)c(Cl)c3)nc2cc1Cl
MIC (Staphylococcus aureus [1]): 0.39 µg/mL (≈ 1.19 µM)
log(1/C) (Staphylococcus aureus [2]): 5.92
MIC (Staphylococcus aureus [2]): 0.39 µg/mL (≈ 1.19 µM)
